Columns and labels:
Canis familiaris [1] = experiment: Diuretic activity was evaluated by measuring amount of Cl- during 0-6 h in urine of normotensive saline loaded dogs at 3.0 mg/kg, po; format: ADME, organism-based, Canis lupus familiaris; set-up: dose 3 mg/kg, route oral; details: dog, in vivo
Outline: (§1)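 Conscious female dogs, each given one oral dose per experiment. Urine and heparinized venous plasma were taken at each collection time. Urine was centrifuged and chilled, and plasma was separated within 30 min. Both were assayed for Na+, K+, Cl−, urate and glucose. Results are mean excretion in mequiv kg−1 (6 h)−1, with at least two dogs per dose.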

Canis familiaris [2] = experiment: Diuretic activity was evaluated by measuring amount of Cl- during 0-6 h in urine of normotensive saline loaded dogs at 0.3mg/kg, po; format: ADME, organism-based, Canis lupus familiaris; details: dog, in vivo; outline: as §1
[3] = Diuretic activity was evaluated by measuring amount of K+ during 0-6 hr in urine of normotensive […] monkey at 30mg/kg, po; format: ADME, organism-based; details: simiiformes, in vivo
Outline: (§2)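 Male and female cynomolgus monkeys, fasted 16–18 h with water until dosing, six per dose. Compound or vehicle was given by pediatric nasogastric tube, followed at once by a 50 mL/kg water load. Monkeys were kept in metabolism cages without food or water for 6 h. Urine was collected at 0–1, 1–2, 2–4 and 4–6 h, and volume, electrolytes, uric acid and glucose were measured.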

Rattus norvegicus [4] = experiment: Diuretic activity was evaluated by measuring amount of K+ during 0-6 hr in urine of normotensive saline loaded rats at 3.0mg/kg, po; format: ADME, organism-based; details: in vivo, 3 mg/kg
Outline: (§3)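 Male normotensive Sprague–Dawley rats (275–375 g), eight per group. Test compound or vehicle (0.2% methylcellulose in water, 2 mL/kg) is given by mouth, followed at once by a 0.9% saline load equal to 5% of body weight. Rats are housed in metabolism cages without food or water. Urine is collected at 2, 6 and 24 h and assayed for Na+, K+, Cl−, uric acid and osmolality.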

Rattus norvegicus [5] = experiment: Diuretic activity was evaluated by measuring amount of K+ during 0-6 hr in urine of normotensive saline loaded rats at 30.0mg/kg, po; format: ADME, organism-based; details: in vivo, 30 mg/kg; outline: as §3
Canis familiaris [6] = experiment: Diuretic activity was evaluated by measuring amount of Na+ during 0-6 hr in urine of normotensive saline loaded dogs at 0.1 mg/kg, po; format: ADME, organism-based, Canis lupus familiaris; set-up: dose 0.1 mg/kg, route oral; details: dog, in vivo
Outline: (§4)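 Conscious dogs, each given a single oral dose per experiment, with at least two dogs per dose. Urine volume is measured; aliquots are centrifuged and chilled. Heparinized venous blood (4 mL) is drawn at each urine collection. Urine and plasma are analyzed for Na+, K+, Cl−, urate and glucose. Result is mean Na+ excretion in mequiv kg−1 (6 h)−1.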

Canis familiaris [7] = experiment: Diuretic activity was evaluated by measuring amount of Na+ during 0-6 hr in urine of normotensive saline loaded dogs at 3.0mg/kg, po; format: ADME, organism-based, Canis lupus familiaris; details: dog, in vivo, 3 mg/kg; outline: as §4
[8] = Diuretic activity was evaluated by measuring amount of Na+ during 0-6 hr in urine of normotensive […] monkey at 30mg/kg, po; format: ADME, organism-based; details: simiiformes, in vivo
Outline: (§5)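 Male and female cynomolgus monkeys, fasted 16–18 h with water until dosing, six per dose. Compound or vehicle is given through a nasogastric tube, then a 50 mL/kg water load. No food or water for 6 h in metabolism cages. Urine is collected at 0–1, 1–2, 2–4 and 4–6 h and analyzed for electrolytes, uric acid and glucose.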

[9] = Diuretic activity was evaluated by measuring amount of Na+ during 0-6 hr in urine of […] monkey at 3mg/kg, po; format: ADME, organism-based; details: simiiformes, in vivo; outline: as §5
Rattus norvegicus [10] = experiment: Diuretic activity was evaluated by measuring amount of Na+ during 0-6 hr in urine of normotensive saline loaded rats at 0.1 mg/kg, po; format: ADME, organism-based; set-up: dose 0.1 mg/kg, route oral; details: in vivo; outline: as §3
Rattus norvegicus [11] = experiment: Diuretic activity was evaluated by measuring amount of Na+ during 0-6 h in urine of normotensive saline loaded rats at 0.3 mg/kg, po; format: ADME, organism-based; set-up: dose 0.3 mg/kg, route oral; details: in vivo; outline: as §3
Rattus norvegicus [12] = experiment: Diuretic activity was evaluated by measuring amount of Na+ during 0-6 hr in urine of normotensive saline loaded rats at 1.0mg/kg, po; format: ADME, organism-based; details: in vivo, 1 mg/kg; outline: as §3
Rattus norvegicus [13] = experiment: Diuretic activity was evaluated by measuring amount of Na+ during 0-6 h in urine of normotensive saline loaded rats at 10.0 mg/kg, po; format: ADME, organism-based; set-up: dose 10 mg/kg, route oral; details: in vivo; outline: as §3
Rattus norvegicus [14] = experiment: Diuretic activity was evaluated by measuring amount of Na+ during 0-6 h in urine of normotensive saline loaded rats at 100.0 mg/kg, po; format: ADME, organism-based; set-up: dose 100 mg/kg, route oral; details: in vivo; outline: as §3
Rattus norvegicus [15] = experiment: Diuretic activity was evaluated by measuring amount of Cl- during 0-6 hr in urine of normotensive saline loaded rats at 3.0mg/kg, po; format: ADME, organism-based; details: in vivo, 3 mg/kg
Outline: (§6)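 Male Sprague–Dawley rats (275–375 g), fed and watered ad libitum before testing but not during it, eight per group. Compound in 0.2% methylcellulose/water given orally at 2 mL/kg, immediately followed by a 0.9% saline load equal to 5% of body weight. Rats were kept in individual metabolism cages. Urine was sampled at 2, 6 and 24 h for volume, Na+, K+, Cl−, uric acid and osmolality.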

Canis familiaris [16] = experiment: Diuretic activity was evaluated by measuring amount of K+ during 0-6 hr in urine of normotensive saline loaded dogs at 0.1 mg/kg, po; format: ADME, organism-based, Canis lupus familiaris; set-up: dose 0.1 mg/kg, route oral; details: dog, in vivo; outline: as §1
Canis familiaris [17] = experiment: Diuretic activity was evaluated by measuring amount of K+ during 0-6 hr in urine of normotensive saline loaded dogs at 0.3mg/kg, po; format: ADME, organism-based, Canis lupus familiaris; details: dog, in vivo; outline: as §1
Canis familiaris [18] = experiment: Diuretic activity was evaluated by measuring amount of K+ during 0-6 hr in urine of normotensive saline loaded dogs at 10.0mg/kg, po; format: ADME, organism-based, Canis lupus familiaris; details: dog, in vivo, 10 mg/kg; outline: as §1
[19] = Diuretic activity was evaluated by measuring amount of Cl- during 0-6 hr in urine of normotensive […] monkey at 1 mg/kg, po; format: ADME, organism-based; set-up: dose 1 mg/kg, route oral; details: simiiformes, in vivo; outline: as §2
Rattus norvegicus [20] = experiment: Diuretic activity was evaluated by measuring amount of K+ during 0-6 hr in urine of normotensive saline loaded rats at 0.1 mg/kg, po; format: ADME, organism-based; set-up: dose 0.1 mg/kg, route oral; details: in vivo; outline: as §6
Rattus norvegicus [21] = experiment: Diuretic activity was evaluated by measuring amount of K+ during 0-6 hr in urine of normotensive saline loaded rats at 10.0mg/kg, po; format: ADME, organism-based; details: in vivo, 10 mg/kg; outline: as §6
Rattus norvegicus [22] = experiment: Diuretic activity was evaluated by measuring amount of K+ during 0-6 h in urine of normotensive saline loaded rats at 100.0 mg/kg, po; format: ADME, organism-based; set-up: dose 100 mg/kg, route oral; details: in vivo; outline: as §6
Rattus norvegicus [23] = experiment: Percent change of arterial blood pressure in spontaneously hypertensive rats at the dose of 1 mg/kg (p.o.) after 24 hr (control BP(mm Hg)=215); format: functional; details: route oral
Rattus norvegicus [24] = experiment: Percent change of arterial blood pressure in spontaneously hypertensive rats at the dose of 3 mg/kg (p.o.) after […] (control BP(mm Hg)=221); format: functional; details: route oral
Rattus norvegicus [25] = experiment: Percent change of arterial blood pressure in spontaneously hypertensive rats at the dose of 3 mg/kg (p.o.) after 24 hr (control BP(mm Hg)=221); format: functional; details: route oral
Rattus norvegicus [26] = experiment: Percent change of arterial blood pressure in spontaneously hypertensive rats at the dose of 3 mg/kg (p.o.) after 6 hr (control BP(mm Hg)=221); format: functional; details: route oral
Canis familiaris [27] = experiment: Diuretic activity was evaluated by measuring amount of Na+ during 0-6 h in urine of normotensive saline loaded dogs at 0.3 mg/kg, po; format: ADME, organism-based, Canis lupus familiaris; set-up: dose 0.3 mg/kg, route oral; details: dog, in vivo; outline: as §4
Canis familiaris [28] = experiment: Diuretic activity was evaluated by measuring amount of Cl- during 0-6 h in urine of normotensive saline loaded dogs at 10.0 mg/kg, po; format: ADME, organism-based, Canis lupus familiaris; set-up: dose 10 mg/kg, route oral; details: dog, in vivo; outline: as §1
[29] = Diuretic activity was evaluated by measuring amount of K+ during 0-6 hr in urine of normotensive water loaded monkey at 3mg/kg, po; details: simiiformes, in vivo

- Diuretic activity (Canis familiaris [1]): 7.9 m equiv kg-1
- Diuretic activity (Canis familiaris [2]): 3 m equiv kg-1
- Diuretic activity [3]: 1.5 m equiv kg-1
- Diuretic activity (Rattus norvegicus [4]): 3.8 m equiv kg-1
- Diuretic activity (Rattus norvegicus [5]): 3.8 m equiv kg-1
- Diuretic activity (Canis familiaris [6]): 0.7 m equiv kg-1
- Diuretic activity (Canis familiaris [7]): 7.5 m equiv kg-1
- Diuretic activity [8]: 6.4 m equiv kg-1
- Diuretic activity [9]: 5.3 m equiv kg-1
- Diuretic activity (Rattus norvegicus [10]): 6.6 m equiv kg-1
- Diuretic activity (Rattus norvegicus [11]): 9.6 m equiv kg-1
- Diuretic activity (Rattus norvegicus [12]): 12.8 m equiv kg-1
- Diuretic activity (Rattus norvegicus [13]): 14 m equiv kg-1
- Diuretic activity (Rattus norvegicus [14]): 13.8 m equiv kg-1
- Diuretic activity (Rattus norvegicus [15]): 16.3 m equiv kg-1
- Diuretic activity (Canis familiaris [16]): 0.6 m equiv kg-1
- Diuretic activity (Canis familiaris [17]): 1 m equiv kg-1
- Diuretic activity (Canis familiaris [18]): 1.7 m equiv kg-1
- Diuretic activity [19]: 2.7 m equiv kg-1
- Diuretic activity (Rattus norvegicus [20]): 2.6 m equiv kg-1
- Diuretic activity (Rattus norvegicus [21]): 3.3 m equiv kg-1
- Diuretic activity (Rattus norvegicus [22]): 3.6 m equiv kg-1
- Diuretic activity (Canis familiaris [27]): 2.7 m equiv kg-1
- Diuretic activity (Canis familiaris [28]): 7 m equiv kg-1
- Diuretic activity [29]: 1.1 m equiv kg-1
Structure (SMILES): CCOC(=O)COc1ccc(C(=O)c2ccc(O)c(CN)c2)c(Cl)c1Cl.Cl
- Change (Rattus norvegicus [23]): -6%
- Change (Rattus norvegicus [24]): -22%
- Change (Rattus norvegicus [25]): -14%
- Change (Rattus norvegicus [26]): -13%
